Compound activity (PubChem)
RAD54 branch – blocks human RAD54 Holliday junction branch migration. FAM/BHQ fluorescence. inhibition, % at 10.4 µM. 360,000 compounds, 0.14% hits;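 active means mean normalized replicate activity at least 40 and at least half of replicates scoring 40 or more; inconclusive means only one of the two criteria met; inactive means mean below 40 and under half of replicates reaching 40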;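 further: 0% = median of neutral control wells and 100% = median of positive control wells; inhibitors cause a drop in the FAM fluorescence signal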
INS-1E GSIS act – GLuc luminescence reporter in INS-1E cells, primary screen for activators of glucose-dependent secretion of insulin; 370,000 compounds, 0.61% hits; activation, % at 16.6 µM; INS-1E GLuc reporter insulin secretion, 2-3 h;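 active means lowest replicate activation of at least 40%, so every replicate reaches that level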;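 further: 0% = median of neutral control wells and 100% = median of IBMX positive control wells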
MLL AF4-AF9 inh – MLL-AF4/AF9 protein interaction inhibition | AlphaScreen, biotin-AF4 peptide binding to FLAG-AF9 | inhibition, % at 10 µM | 350,000 compounds, 0.47% hits;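 active means every replicate reaching a set inhibition limit, whatever the replicate mean, cut at about 25% in these data; inconclusive means mean inhibition reaches that limit but some replicates miss it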;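 further: 0% = plate neutral control median and 100% = total signal loss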
S100A4 MyoIIA – S100A4-myosin IIA interaction inhibition; P26447; S100A4/TAMRA-MyoIIA peptide fluorescence polarization; inhibition, % at 10.7 µM; 360,000 compounds, 0.14% hits;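 active means mean inhibition of at least 70% across replicates, with every replicate also reaching that level; inconclusive means mean inhibition reaches 70% but some replicates fall short; inactive means mean inhibition below 70%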
Target sequence (P26447 whole entry, looked up): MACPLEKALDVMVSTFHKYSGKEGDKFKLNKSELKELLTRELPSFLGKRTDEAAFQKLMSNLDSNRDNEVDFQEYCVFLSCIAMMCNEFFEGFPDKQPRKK
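Material: S100A4 monomer (human). Medium: Calcium-containing HEPES buffer, pH 7.2. Probe or stimulus: labelled myosin peptide probe, 5 nM. Compound dosing: one concentration per compound. Timing: polarization read 5 min after assay mix addition, stable 5–60 min. Benchmarks: DMSO as neutral control, TFP as positive control.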
RAD52 anneal inh – inhibitors of human RAD52 DNA annealing; P43351; recombinant RAD52 DNA annealing, FRET fluorescence; inhibition, % at 18.7 µM; 360,000 compounds, 0.46% hits;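 active means every replicate showing at least 50% inhibition; inconclusive means mean inhibition at least 50% but not in every replicate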
Target sequence (P43351 whole entry, looked up): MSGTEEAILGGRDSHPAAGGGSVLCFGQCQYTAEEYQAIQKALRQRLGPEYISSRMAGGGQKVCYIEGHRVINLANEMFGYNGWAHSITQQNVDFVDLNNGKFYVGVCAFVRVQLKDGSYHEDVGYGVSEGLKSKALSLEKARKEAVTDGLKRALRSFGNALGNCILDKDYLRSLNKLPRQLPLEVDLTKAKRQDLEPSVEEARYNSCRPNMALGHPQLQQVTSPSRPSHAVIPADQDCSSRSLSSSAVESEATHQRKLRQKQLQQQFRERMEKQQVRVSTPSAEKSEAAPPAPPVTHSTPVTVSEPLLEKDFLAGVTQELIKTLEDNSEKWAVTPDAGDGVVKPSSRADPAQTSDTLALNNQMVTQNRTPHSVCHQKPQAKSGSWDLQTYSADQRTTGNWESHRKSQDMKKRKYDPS
RAD52 DNA ctr – counter-screen for RAD52 inhibitors: DNA binding compounds. shares compounds with RAD52 anneal inh. Salmon sperm DNA/acridine orange FP displacement. AC50, µM. 1,000 compounds, 8% hits. AID 652128;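 active means fitted half-maximal concentration for signal loss at or below twice the highest dose tested, in every separate run, actives reach about 64 µM in these data; inconclusive means runs disagree, or flat partial signal loss, or poor fit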
Active calls of the source: *; i = inactive; ? = inconclusive; nt = no result shown; + = active, no number. Hits are enriched below; roughly 1.3% of the tested compounds scored in any of these assays.

SMILES | RAD54 branch | INS-1E GSIS act | MLL AF4-AF9 inh | S100A4 MyoIIA | RAD52 anneal inh | RAD52 DNA ctr
Cc1noc(C)c1NC(=O)Nc1ccc2c(c1)C(=O)N([C@@H](C)CO)C[C@H](C)[C@@H](CN(C)C(=O)Cc1ccccc1)OCCCC[C@H](C)O2 | 8 | -7 | 1 | -3 | -1 | nt
COc1ccc2c3c([nH]c2c1)[C@@H](CO)N(C(=O)c1ccncc1)CC31CCN(C(=O)C2CCC2)CC1 | nt | 1 | -1 | 3 | -26 | nt
C[C@@H]1CN([C@@H](C)CO)C(=O)c2cc(/C=C/c3ccccc3)cnc2O[C@H]1CN(C)C | 9 | 8 | 1 | 0 | 3 | nt
CCCCN(CC)CCNC(=O)CCC(=O)Nc1ccc2nc(N3CCN(C)CC3)cc(C)c2c1 | 44 | nt | 6 | -2 | 81* | i
NCCCC[C@H]1CNC(=S)N1CC1CCCCC1 | 6 | nt | 19 | -2 | 85* | i
CCN(CC)CCn1c(=N)n(CC(=O)c2ccc(Br)s2)c2ccccc21 | 17 | nt | 11 | -8 | 51* | i
CCOC(=O)c1c(CNc2ccncc2)n(C)c2cc(Br)c(O)cc12 | nt | -28 | 2 | 2 | 64* | i
C[C@@H]1CN([C@@H](C)CO)C(=O)c2cc(-c3cccnc3)cnc2O[C@@H]1CN(C)C(=O)c1cccc(F)c1 | -1 | 10 | -8 | -4 | 10 | nt
COc1cc(-c2cnc3c(NC(C)=O)cc(-c4cccc(C(=O)NCCO)c4)cn23)cc(OC)c1OC | 1 | -2 | -1 | 1 | -8 | nt
CNC[C@@H]1Oc2ccc(N(C)C)cc2C(=O)N(C)C[C@@H]1C | nt | 6 | nt | nt | nt | nt
Cc1cc(/C=C2\Sc3ccccc3N2C)cc(C)[n+]1CC1CCCO1 (centres undefined) | nt | -24 | 2 | 2 | 51* | i
COc1ccc(C(=O)NC2CCCCCC2)cc1S(=O)(=O)N1CCCc2ccccc21 | 1 | nt | nt | nt | nt | nt
COc1cc2nc(Nc3ccc(C)c(C)c3)nc(N)c2cc1OC | 34 | 22 | 26* | -3 | 91* | i
COC(=O)C1=C(C)N(Cc2ccc(C(F)(F)F)cc2)C(=NCc2ccc(C(F)(F)F)cc2)NC1c1ccccc1 (centres undefined) | nt | nt | nt | -20 | 59* | i
O=C(C[C@H]1CC[C@H]2NC[C@H](O)COC[C@@H]2O1)NCCN1CCCC1 | nt | 9 | 2 | 17 | -20 | nt
COc1ccc(NC(=O)N[C@H]2CC[C@H](CC(=O)NC3CCC3)O[C@H]2CO)cc1 | 0 | 13 | -4 | -2 | 12 | nt
CCN(CC)CCNc1nc(-c2cccs2)c(CC(=O)O)s1 | -2 | -2 | 7 | -4 | 88* | i
Nc1ccc(CCn2ccnc2)cc1 | 4 | 8 | 11 | -1 | 51* | i
CCCC(=O)Nc1ccc2c(c1)C(=O)N(C)C[C@H](OC)[C@H](C)CN(CC1CCOCC1)[C@@H](C)CO2 | nt | 2 | nt | nt | nt | nt
CCN1CCN(Cc2ccc(NC(=O)c3ccc(C)c(NC(=O)c4csc(-c5ccncc5)n4)c3)cc2C(F)(F)F)CC1 | 13 | 32 | 18 | 1 | 75* | i
COc1ccc(S(=O)(=O)Nc2ccc3c(c2)CC(=O)N([C@@H](C)CO)C[C@@H](C)[C@@H](CN(C)C(=O)NC2CCCCC2)O3)cc1 | -1 | -2 | -2 | 12 | -15 | nt
COc1ccc(Cl)c2sc(N(CCN(C)C)C(=O)c3ccc4c(c3)OCCO4)nc12 | nt | 1 | 14 | 1 | 91* | i
CCn1c(SCc2nc3cc(OC)c(OC)cc3c(=O)[nH]2)nc2ccccc21 | 17 | 15 | -1 | 9 | -62 | nt
Cc1cccc2c1-c1sc(C(=O)NCCCN3CCC(C)CC3)cc1CO2 | 34 | -15 | 9 | -5 | 61* | i
CNC(=O)C[C@@H]1CC[C@H]2[C@@H](COC[C@H](O)CN2Cc2ccc(Cl)c(Cl)c2)O1 | -14 | 3 | -17 | -1 | 12 | nt
SMILES | RAD54 branch | INS-1E GSIS act | MLL AF4-AF9 inh | S100A4 MyoIIA | RAD52 anneal inh | RAD52 DNA ctr
Cc1nc2cc(N)ccc2n1C1CCCCC1 | nt | 20 | 20 | -11 | 91* | i
COc1ccc(-c2cc(NC=O)c3ncc(-c4cccc(C(=O)NCCN(C)C)c4)n3c2)c(OC)c1 | 32 | 1 | 7 | -11 | 57* | i
Nc1ccc2nc[nH]c2c1 | nt | 17 | 14 | -12 | 85* | i
O=C(NCC[C@H]1CC[C@H](NS(=O)(=O)c2ccc(F)cc2)[C@H](CO)O1)c1ccccc1F | nt | -3 | -4 | -8 | -217 | nt
COc1ccc(NC(=O)Nc2ccc3c(c2)C(=O)N([C@@H](C)CO)C[C@H](C)[C@@H](CN(C)Cc2ccccc2)OCCCC[C@H](C)O3)cc1 | 1 | -17 | 7 | 57 | 32 | nt
FC(F)(F)c1cc(CCN2CCNC[C@H]2Cc2cccc3ccccc23)cc(C(F)(F)F)c1 | 16 | + | 4 | 5 | 60* | i
CCN=C1NC(c2ccccc2)C(C(=O)OC)=C(C)N1Cc1ccc(C(F)(F)F)cc1 (centres undefined) | nt | 2 | nt | -2 | 32 | nt
CN(C)CCCN(C(=O)c1nc2ccccc2s1)c1nc2ccc(F)cc2s1 | 2 | 10 | 1 | 1 | 84* | i
CCN1CCN(C(=O)C2CCN(c3nnc(-n4c(C)ccc4C)s3)CC2)CC1 | 3 | 6 | 6 | -7 | 58* | i
CCOc1ccc(CCN2C(=S)N([C@@H](Cc3ccc(O)cc3)CN3CCC[C@@H]3CN3C(=S)NC[C@@H]3Cc3ccccc3)C[C@@H]2CC(C)C)cc1 | -1 | 7 | 2 | -2 | 51* | i
C[C@@H]1CCCCO[C@H](CN(C)Cc2ccc3c(c2)OCO3)[C@@H](C)CN([C@H](C)CO)C(=O)c2cc(NC(=O)Nc3ccc4c(c3)OCO4)ccc2O1 | -3 | -19 | 4 | -4 | 23 | nt
O=[N+]([O-])c1ccccc1/C=N/N1CCN(Cc2ccccc2)CC1 | 0 | 5 | ? | 1 | 7 | nt
CN1CCN(CCCNC(=O)C2CCN(c3nnc(-n4cccc4)s3)CC2)CC1 | 3 | nt | nt | nt | nt | nt
OC(CON=C1c2ccccc2-c2ccccc21)CN1CCNCC1 (centres undefined) | 72* | 5 | 13 | -1 | 70* | i
CCN(CC)CCN(C(=O)C1=COCCO1)c1nc2ccc(C)cc2s1 | 14 | 12 | 1 | 6 | 19 | nt
COc1ccc(C(=O)Nc2cccc3cccnc23)cc1OC | 7 | 4 | -1 | -1 | -7 | nt
O=C(Nc1ccn(CCCN2CCN(Cc3cccc4ccccc34)CC2)c(=O)n1)OCc1ccccc1 | nt | -28 | 15 | -11 | 52* | i
